Key:
Assay type in all cases: functional
[1] = Growth inhibition of human BT549 cells after 48 hrs by SRB assay; conditions: BT-549, 48 h
Outline: (§1)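 NCI-60 panel screen. Cells exposed for 48 h to five concentrations (10−4, 10−5, 10−6, 10−7 and 10−8 M). Sulforhodamine B optical density is read just before compound addition (time zero) and after 48 h, for both treated and vehicle-control wells. Percent growth is calculated against control. GI50 is the concentration giving a 50% reduction in net cell growth relative to cell numbers on day 0.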

NCI-H522 = experiment: Growth inhibition of human NCI-H522 cells after 48 hrs by SRB assay; conditions: NCI-H522, 48 h; outline: as §1
ACHN = experiment: Growth inhibition of human ACHN cells after 48 hrs by SRB assay; outline: as §1
SK-MEL-28 = experiment: Growth inhibition of human SK-MEL-28 cells after 48 hrs by SRB assay; conditions: SK-MEL-28, 48 h; outline: as §1
KM12 = experiment: Growth inhibition of human KM12 cells after 48 hrs by SRB assay; conditions: KM12, 48 h; outline: as §1
SW-620 = experiment: Growth inhibition of human SW620 cells after 48 hrs by SRB assay; conditions: SW-620, 48 h
Outline: (§2)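 NCI-60 panel cells; preliminary single-dose screen at 10−5 M, then five-dose testing at 10−4 to 10−8 M (tenfold steps) with 48 h exposure. SRB-stained optical density read before compound addition (time zero), after 48 h with compound, and with vehicle control. Percent growth is calculated against control. GI50 is the concentration giving 50% reduction in net growth relative to day-0 cell number.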

[2] = Growth inhibition of human HOP92 cells after 48 hrs by SRB assay; conditions: HOP-92, 48 h; outline: as §1
OVCAR-4 = experiment: Growth inhibition of human OVCAR4 cells after 48 hrs by SRB assay; conditions: OVCAR-4, 48 h; outline: as §1
[3] = Growth inhibition of human RXF393 cells after 48 hrs by SRB assay; conditions: RXF 393, 48 h; outline: as §1
PC-3 = experiment: Growth inhibition of human PC3 cells after 48 hrs by SRB assay; conditions: PC-3, 48 h; outline: as §1
[4] = Growth inhibition of human HCC2998 cells after 48 hrs by SRB assay; conditions: HCC 2998, 48 h; outline: as §1
Malme-3M = experiment: Growth inhibition of human MALME-3M cells after 48 hrs by SRB assay; outline: as §1
SK-MEL-5 = experiment: Growth inhibition of human SK-MEL-5 cells after 48 hrs by SRB assay; conditions: SK-MEL-5, 48 h; outline: as §1
CAKI-1 = experiment: Growth inhibition of human Caki1 cells after 48 hrs by SRB assay; conditions: CAKI-1, 48 h; outline: as §1
CCRF-CEM = experiment: Growth inhibition of human CCRF-CEM cells after 48 hrs by SRB assay; outline: as §1
U-251 = experiment: Growth inhibition of human U251 cells after 48 hrs by SRB assay; conditions: U-251, 48 h; outline: as §2
IGROV-1 = experiment: Growth inhibition of human IGROV1 cells after 48 hrs by SRB assay; conditions: IGROV-1, 48 h; outline: as §1
DU-145 = experiment: Growth inhibition of human DU145 cells after 48 hrs by SRB assay; conditions: DU-145, 48 h; outline: as §1
[5] = Growth inhibition of human MOLT4 cells after 48 hrs by SRB assay; conditions: MOLT-4, 48 h; outline: as §1
[6] = Growth inhibition of human EKVX cells after 48 hrs by SRB assay; outline: as §1
[7] = Growth inhibition of human LOXIMVI cells after 48 hrs by SRB assay; conditions: LOX IMVI; outline: as §1
[8] = Growth inhibition of human Hs578T cells after 48 hrs by SRB assay; conditions: Hs-578T; outline: as §1
SK-MEL-2 = experiment: Growth inhibition of human SK-MEL-2 cells after 48 hrs by SRB assay; conditions: SK-MEL-2, 48 h; outline: as §1
UO-31 = experiment: Growth inhibition of human UO31 cells after 48 hrs by SRB assay; conditions: UO-31, 48 h; outline: as §2
HCT-15 = experiment: Growth inhibition of human HCT15 cells after 48 hrs by SRB assay; conditions: HCT-15, 48 h; outline: as §1
MDA-MB-435 = experiment: Growth inhibition of human MDA-MB-435 cells after 48 hrs by SRB assay; conditions: MDA-MB-435, 48 h; outline: as §1
HCT-116 = experiment: Growth inhibition of human HCT116 cells after 48 hrs by SRB assay; conditions: HCT-116, 48 h; outline: as §1
MDA-MB-231 = experiment: Growth inhibition of human MDA-MB-231/ATCC cells after 48 hrs by SRB assay; conditions: MDA-MB-231, 48 h; outline: as §1
SF-268 = experiment: Growth inhibition of human SF268 cells after 48 hrs by SRB assay; conditions: SF-268, 48 h; outline: as §1
HOP-62 = experiment: Growth inhibition of human HOP62 cells after 48 hrs by SRB assay; conditions: HOP-62, 48 h; outline: as §1
TK-10 = experiment: Growth inhibition of human TK10 cells after 48 hrs by SRB assay; conditions: TK-10, 48 h; outline: as §2
K562 = experiment: Growth inhibition of human K562 cells after 48 hrs by SRB assay; conditions: K562, 48 h; outline: as §1
OVCAR-8 = experiment: Growth inhibition of human OVCAR8 cells after 48 hrs by SRB assay; conditions: OVCAR-8, 48 h; outline: as §1
NCI-H23 = experiment: Growth inhibition of human NCI-H23 cells after 48 hrs by SRB assay; conditions: NCI-H23, 48 h; outline: as §1
786-0 = experiment: Growth inhibition of human 786-0 cells after 48 hrs by SRB assay; conditions: 786-0, 48 h; outline: as §1
[9] = Growth inhibition of human SF295 cells after 48 hrs by SRB assay; conditions: SF-295, 48 h; outline: as §1
SNB-19 = experiment: Growth inhibition of human SNB19 cells after 48 hrs by SRB assay; conditions: SNB-19, 48 h; outline: as §1
[10] = Growth inhibition of human NCI-ADR-RES cells after 48 hrs by SRB assay; outline: as §1
NCI-H226 = experiment: Growth inhibition of human NCI-H226 cells after 48 hrs by SRB assay; conditions: NCI-H226, 48 h; outline: as §1
SN12C = experiment: Growth inhibition of human SN12C cells after 48 hrs by SRB assay; outline: as §1
A498 = experiment: Growth inhibition of human A498 cells after 48 hrs by SRB assay; conditions: A498, 48 h; outline: as §1
SNB-75 = experiment: Growth inhibition of human SNB75 cells after 48 hrs by SRB assay; conditions: SNB-75, 48 h; outline: as §2
SR = experiment: Growth inhibition of human SR cells after 48 hrs by SRB assay; outline: as §2
UACC-257 = experiment: Growth inhibition of human UACC257 cells after 48 hrs by SRB assay; conditions: UACC-257, 48 h; outline: as §2
HT-29 = experiment: Growth inhibition of human HT-29 cells after 48 hrs by SRB assay; conditions: HT-29, 48 h; outline: as §1
A549 = experiment: Growth inhibition of human A549/ATCC cells after 48 hrs by SRB assay; conditions: A549, 48 h; outline: as §1
[11] = Growth inhibition of human COLO205 cells after 48 hrs by SRB assay; conditions: COLO 205, 48 h; outline: as §1
OVCAR-3 = experiment: Growth inhibition of human OVCAR3 cells after 48 hrs by SRB assay; conditions: OVCAR-3, 48 h; outline: as §1
NCI-H460 = experiment: Growth inhibition of human NCI-H460 cells after 48 hrs by SRB assay; conditions: NCI-H460, 48 h; outline: as §1
SK-OV-3 = experiment: Growth inhibition of human SKOV3 cells after 48 hrs by SRB assay; conditions: SK-OV-3, 48 h; outline: as §1
OVCAR-5 = experiment: Growth inhibition of human OVCAR5 cells after 48 hrs by SRB assay; conditions: OVCAR-5, 48 h; outline: as §1
UACC-62 = experiment: Growth inhibition of human UACC62 cells after 48 hrs by SRB assay; conditions: UACC-62, 48 h; outline: as §2
[12] = Growth inhibition of human RPMI8226 cells after 48 hrs by SRB assay; conditions: RPMI-8226, 48 h; outline: as §1
NCI-H322M = experiment: Growth inhibition of human NCI-H322M cells after 48 hrs by SRB assay; outline: as §1
[13] = Growth inhibition of human SF539 cells after 48 hrs by SRB assay; conditions: SF-539, 48 h; outline: as §1
MCF7 = experiment: Growth inhibition of human MCF7 cells after 48 hrs by SRB assay; conditions: MCF7, 48 h; outline: as §1
M14 = experiment: Growth inhibition of human M14 cells after 48 hrs by SRB assay; conditions: M14, 48 h; outline: as §1

GI50 (NCI-H522): 153 nM
GI50 (ACHN): 810 nM
GI50 (SK-MEL-28): 346 nM
GI50 (SW-620): 293 nM
GI50 (OVCAR-4): 553 nM
GI50 (PC-3): 276 nM
GI50 (SK-MEL-5): 267 nM
GI50 (CCRF-CEM): 262 nM
GI50 (U-251): 338 nM
GI50 (DU-145): 402 nM
GI50 (SK-MEL-2): 323 nM
GI50 (HCT-15): 328 nM
GI50 (MDA-MB-435): 36 nM
GI50 (HCT-116): 246 nM
GI50 (MDA-MB-231): 450 nM
GI50 (K562): 88 nM
GI50 (OVCAR-8): 352 nM
GI50 (NCI-H23): 324 nM
GI50 (786-0): 445 nM
GI50 (NCI-H226): 442 nM
GI50 (HT-29): 234 nM
GI50 (A549): 310 nM
GI50 (OVCAR-3): 224 nM
GI50 (NCI-H460): 351 nM
GI50 (SK-OV-3): 263 nM
GI50 (OVCAR-5): 547 nM
GI50 (NCI-H322M): 649 nM
GI50 (MCF7): 285 nM
Structure (SMILES): COc1cc(/C=C/c2cc3ccccc3s2)cc(OC)c1OC
GI50 [1]: 326 nM
GI50 (KM12): 213 nM
GI50 [2]: 322 nM
GI50 [3]: 168 nM
GI50 [4]: 307 nM
GI50 (Malme-3M): 826 nM
GI50 (CAKI-1): 4.35 µM
GI50 (IGROV-1): 520 nM
GI50 [5]: 424 nM
GI50 [6]: 10.3 µM
GI50 [7]: 382 nM
GI50 [8]: 275 nM
GI50 (UO-31): 513 nM
GI50 (SF-268): 985 nM
GI50 (HOP-62): 420 nM
GI50 (TK-10): 566 nM
GI50 [9]: 442 nM
GI50 (SNB-19): 362 nM
GI50 [10]: 70 nM
GI50 (SN12C): 666 nM
GI50 (A498): 213 nM
GI50 (SNB-75): 190 nM
GI50 (SR): 120 nM
GI50 (UACC-257): 520 nM
GI50 [11]: 209 nM
GI50 (UACC-62): 185 nM
GI50 [12]: 268 nM
GI50 [13]: 299 nM
GI50 (M14): 169 nM

— ChEMBL document CHEMBL3596157, “Heteroaromatic analogs of the resveratrol analog DMU-212 as potent anti-cancer agents” (2015)
